Experiments:
[1] = AUClast in female cynomolgus monkey at 150 mg/kg, po; format: ADME, organism-based, Macaca fascicularis; parameters: dose 150 mg/kg, time 0 - last, route oral; conditions: in vivo
[2] = Metabolic stability in rat liver microsomes assessed as metabolic rate at 1 uM preincubated for 5 mins followed by NADPH addition and measured up to 30 mins by LC/MS-MS analysis; format: ADME, Microsome; conditions: 0.5 h
[3] = Unbound drug concentration in plasma of formalin-induced C57BL/6 mouse model of nociceptive pain at 3 mg/kg, po administered 30 mins before formalin stimulation and measured after 40 mins; format: ADME, organism-based; conditions: in vivo
Method in brief: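 Mice were dosed orally at 3 mg/kg 30 min before formalin challenge. Nociceptive behaviour was scored at 0–5 min (phase I) and 10–40 min (phase II). Plasma was collected at the end of the study, and the unbound drug concentration was determined.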

[4] = AUClast in Sprague-Dawley rat at 1 mg/kg, iv measured upto 24 hrs by LC/MS-MS analysis; format: ADME, organism-based; parameters: dose 1 mg/kg, time < 24 hr, route intravenous; conditions: in vivo
[5] = Metabolic stability in human liver microsomes assessed as metabolic rate at 1 uM preincubated for 5 mins followed by NADPH addition and measured up to 30 mins by LC/MS-MS analysis; format: ADME, Microsome; conditions: 0.5 h
[6] = Cmax in female cynomolgus monkey at 150 mg/kg, po; format: ADME, organism-based, Macaca fascicularis; parameters: dose 150 mg/kg, route oral; conditions: in vivo
[7] = Cmax in Sprague-Dawley rat at 1 mg/kg, iv measured upto 24 hrs by LC/MS-MS analysis; format: ADME, organism-based; parameters: dose 1 mg/kg, route intravenous; conditions: in vivo
[8] = Tmax in female cynomolgus monkey at 150 mg/kg, po; format: ADME, organism-based, Macaca fascicularis; conditions: in vivo
Method in brief: (§1)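 Cynomolgus monkeys, 3 male and 3 female, were given a single oral gavage dose of 150 mg/kg. Animals were watched for emesis. Tmax was recorded separately for males and females.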

[9] = Tmax in male cynomolgus monkey at 150 mg/kg, po; format: ADME, organism-based, Macaca fascicularis; conditions: in vivo; method in brief: as §1
[10] = AUClast in male cynomolgus monkey at 150 mg/kg, po; format: ADME, organism-based, Macaca fascicularis; parameters: dose 150 mg/kg, route oral, time 0 - last; conditions: in vivo
[11] = Oral bioavailability in BALB/c mouse at 10 mg/kg measured upto 24 hrs by LC/MS-MS analysis; format: ADME, organism-based; conditions: in vivo
Method in brief: (§2)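 Pharmacokinetics were run with an IV dose of 1 mg/kg and a PO dose of 10 mg/kg. Parameters reported were AUClast, Cmax, CL, T1/2, Vss and %F.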

[12] = Metabolic stability in mouse liver microsomes assessed as metabolic rate at 1 uM preincubated for 5 mins followed by NADPH addition and measured up to 30 mins by LC/MS-MS analysis; format: ADME, Microsome; conditions: 0.5 h
[13] = AUClast in BALB/c mouse at 1 mg/kg, iv measured upto 24 hrs by LC/MS-MS analysis; format: ADME, organism-based; parameters: time < 24 hr, dose 1 mg/kg, route intravenous; conditions: in vivo
[14] = Metabolic stability in dog liver microsomes assessed as metabolic rate at 1 uM preincubated for 5 mins followed by NADPH addition and measured up to 30 mins by LC/MS-MS analysis; format: ADME, Canis lupus familiaris, Microsome; conditions: 0.5 h
[15] = Cmax in BALB/c mouse at 10 mg/kg, po measured upto 24 hrs by LC/MS-MS analysis; format: ADME, organism-based; parameters: dose 10 mg/kg, route oral; conditions: in vivo
[16] = Apparent permeability across apical to basolateral side in human Caco2 cells; format: ADME, cell-based; conditions: Caco-2
[17] = Cmax in Sprague-Dawley rat at 10 mg/kg, po measured upto 24 hrs by LC/MS-MS analysis; format: ADME, organism-based; parameters: dose 10 mg/kg, route oral; conditions: in vivo
[18] = AUClast in Sprague-Dawley rat at 10 mg/kg, po measured upto 24 hrs by LC/MS-MS analysis; format: ADME, organism-based; parameters: time < 24 hr, dose 10 mg/kg, route oral; conditions: in vivo
[19] = Lipophilicity, log D of the compound; format: physicochemical; conditions: octanol/water
[20] = Clearance in Sprague-Dawley rat at 1 mg/kg, iv measured upto 24 hrs by LC/MS-MS analysis; format: ADME, organism-based; conditions: in vivo
[21] = Volume of distribution at steady state in Sprague-Dawley rat at 1 mg/kg, iv measured upto 24 hrs by LC/MS-MS analysis; format: ADME, organism-based; conditions: in vivo, read-out: Vdss
[22] = Half life in Sprague-Dawley rat at 1 mg/kg, iv measured upto 24 hrs by LC/MS-MS analysis; format: ADME, organism-based; conditions: in vivo
[23] = Volume of distribution at steady state in BALB/c mouse at 1 mg/kg, iv measured upto 24 hrs by LC/MS-MS analysis; format: ADME, organism-based; conditions: in vivo, read-out: Vdss; method in brief: as §2
[24] = Clearance in BALB/c mouse at 1 mg/kg, iv measured upto 24 hrs by LC/MS-MS analysis; format: ADME, organism-based; conditions: in vivo
[25] = Cmax in male cynomolgus monkey at 150 mg/kg, po; format: ADME, organism-based, Macaca fascicularis; parameters: dose 150 mg/kg, route oral; conditions: in vivo
[26] = Drug concentration in brain of formalin-induced C57BL/6 mouse model of nociceptive pain at 30 mg/kg, […]; format: ADME, organism-based; conditions: po
[27] = AUClast in BALB/c mouse at 10 mg/kg, po measured upto 24 hrs by LC/MS-MS analysis; format: ADME, organism-based; parameters: dose 10 mg/kg, time < 24 hr, route oral; conditions: in vivo
[28] = Half life in BALB/c mouse at 1 mg/kg, iv measured upto 24 hrs by LC/MS-MS analysis; format: ADME, organism-based; conditions: in vivo
[29] = Oral bioavailability in Sprague-Dawley rat at 10 mg/kg measured upto 24 hrs by LC/MS-MS analysis; format: ADME, organism-based; conditions: in vivo; method in brief: as §2
[30] = Metabolic stability in monkey liver microsomes assessed as metabolic rate at 1 uM preincubated for 5 mins followed by NADPH addition and measured up to 30 mins by LC/MS-MS analysis; format: ADME, Macaca mulatta, Microsome; conditions: rhesus monkey, 0.5 h
[31] = Cmax in BALB/c mouse at 1 mg/kg, iv measured upto 24 hrs by LC/MS-MS analysis; format: ADME, organism-based; parameters: dose 1 mg/kg, route intravenous; conditions: in vivo
[32] = Apparent permeability across basolateral to apical side in human Caco2 cells; format: ADME, cell-based; conditions: Caco-2

For `Cn1nccc1-c1cc(C(F)(F)F)ccc1[C@H]1CCc2cc(S(=O)(=O)Nc3ncccn3)ccc21`, the AUC(0-t) [1] was 601 µM·h, the Drug metabolism [2] was 0.04 nmol/min/mg and the “Cp(f)” value [3] was 0.343 µM. For the same compound, the AUC(0-t) at 24 h [4] was 7.9 µM·h, the Drug metabolism [5] was 0.03 nmol/min/mg and the Cmax [6] was 69 µM. The Cmax [7] was 2.5 µM, the Tmax [8] was 1.5 h and the Tmax [9] was 2 h. It also gave an AUC(0-t) [10] of 684 µM·h, a bioavailability [11] of 99% and a Drug metabolism [12] of 0.03 nmol/min/mg. For the same compound, the AUC(0-t) at 24 h [13] was 8.5 µM·h, the Drug metabolism [14] was 0.02 nmol/min/mg and the Cmax [15] was 18 µM. It also gave a Papp A→B [16] of 31.5 ×10⁻⁶ cm/s, a Cmax [17] of 10.9 µM and an AUC(0-t) at 24 h [18] of 46 µM·h. It also gave a logD [19] of 2.4, a clearance [20] of 4.9 mL/min/kg and a Vd [21] of 1 L/kg. The half-life [22] was 2.7 h, the Vd [23] was 0.8 L/kg and the clearance [24] was 3.3 mL/min/kg. For the same compound, the Cmax [25] was 66 µM, the concentration at 40 min [26] was 2.1 µM and the AUC(0-t) at 24 h [27] was 84 µM·h. It also gave a half-life [28] of 2.8 h, a bioavailability [29] of 58% and a Drug metabolism [30] of 0.03 nmol/min/mg. It also gave a Cmax [31] of 2 µM and a Papp B→A [32] of 36.7 ×10⁻⁶ cm/s.

From ChEMBL document CHEMBL4627393, “Discovery of Potent, Selective, and State-Dependent NaV1.7 Inhibitors with Robust Oral Efficacy in Pain Models: Structure-Activity Relationship and Optimization of Chroman and Indane Aryl Sulfonamides” (J Med Chem, 2020)
